The nature of data set [1]: Cytotoxicity against Wistar rat splenocytes assessed as reduction in cell viability at 10^-5 to 10^-1 mM after 24 hrs by MTT assay. In kind it is tissue-based. Conditions: splenocyte, dose 0.00001-0.1 mM. The method in brief:
(§1)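 Freshly isolated primary rat spleen lymphocytes and peritoneal macrophages, cultured separately. Read-out is MTT metabolism, taken as mitochondrial reductase activity. Values are mean percentages with SD, relative to RPMI-treated control cells.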

In data set [2] the test system is Peritoneal macrophage. Nature of the data set: Cytotoxicity against Wistar rat peritoneal macrophages assessed as reduction in cell viability at 10^-5 to 10^-1 mM after 24 hrs by MTT assay. In kind it is cell-based. As to conditions: dose 0.00001-0.1 mM. An outline of the steps: as §1
The nature of data set [3]: Cytotoxicity against Wistar rat splenocytes assessed as lysosomal activity at 10^-5 to 10^-1 mM after 24 hrs by neutral red dye-based assay. Conditions: splenocyte, dose 0.00001-0.1 mM. In kind it is tissue-based. The method in brief: (§2)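 Freshly isolated primary rat splenocytes and peritoneal macrophages. Read-out is neutral red accumulation, taken as lysosomal function. Results are compared with RPMI-treated control cells.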

The subject of data set [4] is Peritoneal macrophage. Nature of the data set: Inhibition of MPO in Wistar rat peritoneal macrophages assessed as oxidation of 1,2-diaminobenzene at 10^-5 to 10^-1 mM. Type of data set: tissue-based. Conditions: dose mM 0.00001-0.1, time 24.0 hrs.
The subject of data set [5] is Peritoneal macrophage. As to the kind of experiment: Cytotoxicity against Wistar rat peritoneal macrophages assessed as assessed as lysosomal activity at 10^-5 to 10^-1 mM after 24 hrs by neutral red dye-based assay. Conditions: dose 0.00001-0.1 mM. Type of data set: cell-based. The method in brief:
as §2

The nature of data set [6]: Cytotoxicity against Wistar rat splenocytes assessed as lysosomal activity at 100 uM after 24 hrs by neutral red dye-based assay. In kind it is tissue-based. As to conditions: splenocyte. The method in brief: as §2
For data set [7], the system named is Peritoneal macrophage. Nature of the data set: Cytotoxicity against Wistar rat peritoneal macrophages assessed as lysosomal activity at 10 to 100 uM after 24 hrs by neutral red dye-based assay. In kind it is cell-based. As to conditions: dose 10-100 µM. An outline of the steps:
as §2

Data set [8] concerns Peritoneal macrophage. As to the kind of experiment: Cytotoxicity against Wistar rat peritoneal macrophages assessed as reduction in cell viability at 100 uM after 24 hrs by MTT assay. In kind it is cell-based. An outline of the steps: as §1
(In general: Tetrazolium dyes change colour on reduction, which living cells bring about.)

Data set [9] in a line: Cytotoxicity against Wistar rat splenocytes assessed as reduction in cell viability at 100 uM after 24 hrs by MTT assay. Type of data set: tissue-based. As to conditions: splenocyte. The method in brief: as §1
Data set [10] has as its system Peritoneal macrophage. As to the kind of experiment: Cytotoxicity against Wistar rat peritoneal macrophages assessed as lysosomal activity at 100 uM after 24 hrs by neutral red dye-based assay. Type of data set: cell-based. An outline of the steps:
as §2

This passage reports Activity and inhibition results from ChEMBL document CHEMBL4665848, “Constituents of Bupleurum praealtum and Bupleurum veronense with Potential Immunomodulatory Activity” (J Nat Prod, 2020).

Calls of active or inactive are those of the source. The calls are words filed in the database; no cut-off is given here.

Take `CC/C=C/C=C/C=C/C=C\CCCCOC(=O)[C@H](O)C(C)C`: the Activity entry (in data set [1]; in the data set with Peritoneal macrophage [2]; in data set [3]; in the data set on Peritoneal macrophage [5]) was “Non-Toxic” in each case. In addition, the inhibition entry with Peritoneal macrophage [4] is “Active”.
Take `COc1ccc(C[C@H]2COC(=O)[C@@H]2Cc2ccc(OC)c(OC)c2)cc1OC`: the Activity result (in data set [6]; in the data set with Peritoneal macrophage [7]) was “Non-Toxic” in each case.
With `CC/C=C/C=C/C=C/C=C\CCCCOC(=O)[C@H](OC(C)=O)C(C)C`, the Activity result (in data set [1]; in the data set with Peritoneal macrophage [2]; in [3]; with Peritoneal macrophage [5]) was “Non-Toxic” throughout.
For `CC/C=C/C=C/C=C/C=C/[C@@H]1CCC(=O)O1`, the Activity result (with Peritoneal macrophage [8]; in data set [9]; in the data set on Peritoneal macrophage [10]; in [6]) was “Toxic” each time. In addition, the inhibition entry in the data set with Peritoneal macrophage [4] is “Active”.
